In ChEMBL document CHEMBL5705890, “Antitumor activity of an allosteric inhibitor of centromere-associated protein-E” (Proc Natl Acad Sci U S A, 2010):

What was measured:
SW837 = assay: Anticancer activity against human SW837 cells assessed as cell doubling measured for 72 hrs by DAPI staining based analysis; format: functional
BPH-1 = assay: Anticancer activity against human BPH-1 cells assessed as cell growth inhibition measured after 72 hrs by DAPI staining based analysis; format: functional
Outline: (§1)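 Cells were seeded, and DNA content at 24 h after seeding (T0) was read by imaging of fixed, DAPI-stained cells. Cells were then exposed to a range of drug concentrations for a further 72 h (T72) and DNA content was read again. T72 values were normalized to T0, and GI50 was taken from curve fits as the concentration giving 50% growth inhibition relative to T0 and Ymax.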

HuT78 = assay: Anticancer activity against human HuT78 cells assessed as cell growth inhibition measured after 72 hrs by DAPI staining based analysis; format: functional
5637 = assay: Anticancer activity against human 5637 cells assessed as cell growth inhibition measured after 72 hrs by DAPI staining based analysis; format: functional
Outline: (§2)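 Cells were seeded and, after 24 h, DNA content was read as T0. Cells were then exposed to varying drug concentrations for a further 72 h (T72). Fixed cells were DAPI-stained and DNA content measured by automated imaging. T72 values were normalized to T0. GI50 is the concentration giving 50% growth inhibition between T0 and Ymax, obtained by curve fitting.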

PC-3 = assay: Anticancer activity against human PC-3 cells assessed as cell doubling measured for 72 hrs by DAPI staining based analysis; format: functional
DU-145 = assay: Anticancer activity against human DU-145 cells assessed as cell doubling measured for 72 hrs by DAPI staining based analysis; format: functional
LS-1034 = assay: Anticancer activity against human LS1034 cells assessed as cell doubling measured for 72 hrs by DAPI staining based analysis; format: functional
MC-IXC [1] = assay: Anticancer activity against human MC-IXC cells assessed as cell doubling measured for 72 hrs by DAPI staining based analysis; format: functional
A101D = assay: Anticancer activity against human A101D cells assessed as cell growth inhibition measured after 72 hrs by DAPI staining based analysis; format: functional; outline: as §2
NCI-H23 = assay: Anticancer activity against human NCI-H23 cells assessed as cell doubling measured for 72 hrs by DAPI staining based analysis; format: functional
Raji = assay: Anticancer activity against human Raji cells assessed as cell doubling measured for 72 hrs by DAPI staining based analysis; format: functional
NCI-H2052 = assay: Anticancer activity against human NCI-H2052 cells assessed as cell doubling measured for 72 hrs by DAPI staining based analysis; format: functional
MCF7 = assay: Anticancer activity against human MCF7 cells assessed as cell doubling measured for 72 hrs by DAPI staining based analysis; format: functional
CGTH-W-1 = assay: Anticancer activity against human CGTH-W-1 cells assessed as cell growth inhibition measured after 72 hrs by DAPI staining based analysis; format: functional; outline: as §1
[2] = Anticancer activity against human NL-SCLC3 cells assessed as cell doubling measured for 72 hrs by DAPI staining based analysis; format: functional
SNB-75 = assay: Anticancer activity against human SNB-75 cells assessed as cell growth inhibition measured after 72 hrs by DAPI staining based analysis; format: functional
Y79 = assay: Anticancer activity against human Y79 cells assessed as cell growth inhibition measured after 72 hrs by DAPI staining based analysis; format: functional
SW756 = assay: Anticancer activity against human SW756 cells assessed as cell growth inhibition measured after 72 hrs by DAPI staining based analysis; format: functional
KM12 = assay: Anticancer activity against human KM12 cells assessed as cell growth inhibition measured after 72 hrs by DAPI staining based analysis; format: functional
CHP-212 = assay: Anticancer activity against human CHP-212 cells assessed as cell growth inhibition measured after 72 hrs by DAPI staining based analysis; format: functional; outline: as §1
ACHN = assay: Anticancer activity against human ACHN cells assessed as cell doubling measured for 72 hrs by DAPI staining based analysis; format: functional
[3] = target: Centromere-associated protein E (Homo sapiens, UniProt Q02224); assay: Inhibition of microtubule-stimulated ATPase activity of C-terminal 6-his-tagged CENP-E (2 to 340 residues)(unknown origin) expressed in Escherichia coli BL21(DE3) in presence of ATP
Sequence of Centromere-associated protein E (Q02224 whole entry, the tested form may be a part): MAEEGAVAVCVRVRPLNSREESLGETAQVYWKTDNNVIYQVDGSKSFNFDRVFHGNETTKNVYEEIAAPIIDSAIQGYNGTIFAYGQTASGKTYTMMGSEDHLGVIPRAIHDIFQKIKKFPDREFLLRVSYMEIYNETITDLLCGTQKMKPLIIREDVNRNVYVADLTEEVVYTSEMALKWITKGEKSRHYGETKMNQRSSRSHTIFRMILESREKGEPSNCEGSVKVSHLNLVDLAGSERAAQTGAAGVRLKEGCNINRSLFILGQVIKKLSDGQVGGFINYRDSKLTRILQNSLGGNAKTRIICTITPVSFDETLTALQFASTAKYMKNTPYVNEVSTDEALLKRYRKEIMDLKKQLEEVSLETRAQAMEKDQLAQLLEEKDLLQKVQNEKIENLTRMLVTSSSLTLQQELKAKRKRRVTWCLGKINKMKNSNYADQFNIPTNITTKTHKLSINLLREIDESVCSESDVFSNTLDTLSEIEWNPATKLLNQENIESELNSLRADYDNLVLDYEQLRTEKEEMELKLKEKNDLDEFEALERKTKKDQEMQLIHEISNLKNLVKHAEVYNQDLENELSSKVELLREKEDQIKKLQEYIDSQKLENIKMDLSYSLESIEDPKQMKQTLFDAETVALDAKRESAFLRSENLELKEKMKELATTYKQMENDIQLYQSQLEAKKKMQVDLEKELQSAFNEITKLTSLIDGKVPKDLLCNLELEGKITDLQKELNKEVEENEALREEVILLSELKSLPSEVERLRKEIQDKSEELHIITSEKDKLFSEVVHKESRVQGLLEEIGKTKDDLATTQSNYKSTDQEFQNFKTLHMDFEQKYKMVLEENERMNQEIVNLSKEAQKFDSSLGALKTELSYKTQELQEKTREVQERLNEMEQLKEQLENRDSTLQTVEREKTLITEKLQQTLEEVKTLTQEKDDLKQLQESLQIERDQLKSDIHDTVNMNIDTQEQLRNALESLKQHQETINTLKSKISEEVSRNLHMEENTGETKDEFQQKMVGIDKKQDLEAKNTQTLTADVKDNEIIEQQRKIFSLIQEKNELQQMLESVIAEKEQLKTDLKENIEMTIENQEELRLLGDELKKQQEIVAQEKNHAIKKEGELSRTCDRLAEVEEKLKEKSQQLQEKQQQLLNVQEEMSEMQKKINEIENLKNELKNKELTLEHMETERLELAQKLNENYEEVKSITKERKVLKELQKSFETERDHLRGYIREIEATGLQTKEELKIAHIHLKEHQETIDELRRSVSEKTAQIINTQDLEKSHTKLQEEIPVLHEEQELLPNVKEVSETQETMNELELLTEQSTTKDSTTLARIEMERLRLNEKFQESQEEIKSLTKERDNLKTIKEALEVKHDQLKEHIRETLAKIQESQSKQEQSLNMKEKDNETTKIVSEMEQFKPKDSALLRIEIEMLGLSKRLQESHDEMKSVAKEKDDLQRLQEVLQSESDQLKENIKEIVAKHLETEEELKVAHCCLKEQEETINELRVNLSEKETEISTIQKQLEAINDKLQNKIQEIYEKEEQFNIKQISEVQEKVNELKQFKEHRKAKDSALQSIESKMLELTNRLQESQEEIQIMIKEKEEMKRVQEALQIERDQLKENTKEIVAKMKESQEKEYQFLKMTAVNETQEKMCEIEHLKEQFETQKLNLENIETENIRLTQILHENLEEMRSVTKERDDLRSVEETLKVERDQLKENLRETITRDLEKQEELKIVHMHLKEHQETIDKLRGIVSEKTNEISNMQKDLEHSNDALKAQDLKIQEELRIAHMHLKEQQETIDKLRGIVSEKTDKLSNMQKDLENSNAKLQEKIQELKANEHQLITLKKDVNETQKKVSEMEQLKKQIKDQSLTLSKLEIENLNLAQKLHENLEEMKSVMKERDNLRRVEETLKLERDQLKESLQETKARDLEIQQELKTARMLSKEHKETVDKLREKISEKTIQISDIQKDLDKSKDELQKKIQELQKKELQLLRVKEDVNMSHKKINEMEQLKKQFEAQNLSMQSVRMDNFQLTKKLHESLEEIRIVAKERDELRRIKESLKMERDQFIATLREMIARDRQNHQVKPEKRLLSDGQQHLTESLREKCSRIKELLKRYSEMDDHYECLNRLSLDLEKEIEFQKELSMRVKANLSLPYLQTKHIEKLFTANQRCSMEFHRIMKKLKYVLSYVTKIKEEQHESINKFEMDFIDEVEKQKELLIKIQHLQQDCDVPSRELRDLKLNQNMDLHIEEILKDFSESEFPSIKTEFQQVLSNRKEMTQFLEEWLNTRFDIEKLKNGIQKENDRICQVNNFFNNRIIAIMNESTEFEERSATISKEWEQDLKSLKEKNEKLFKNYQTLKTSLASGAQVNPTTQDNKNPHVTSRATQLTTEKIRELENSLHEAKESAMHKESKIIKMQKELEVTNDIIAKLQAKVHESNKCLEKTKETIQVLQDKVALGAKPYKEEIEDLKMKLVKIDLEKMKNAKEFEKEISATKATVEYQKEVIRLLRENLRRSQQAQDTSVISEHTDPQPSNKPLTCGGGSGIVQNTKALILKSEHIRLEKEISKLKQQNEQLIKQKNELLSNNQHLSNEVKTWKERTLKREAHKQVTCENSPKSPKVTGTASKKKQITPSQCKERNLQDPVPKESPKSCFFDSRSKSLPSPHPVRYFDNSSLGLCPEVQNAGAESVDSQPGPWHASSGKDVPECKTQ
Outline: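 Steady-state ATPase of CENP-E motor domain, residues 2–340 with C-terminal 6-His tag, expressed in E. coli BL21(DE3). Run at 1 nM enzyme, 500 μM ATP and 5 μM paclitaxel-stabilized microtubules in PEM25 (25 mM PIPES-K pH 6.8, 2 mM MgCl2, 1 mM EGTA) plus 10 μM paclitaxel. IC50 taken from concentration-response curves.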

COLO 201 = assay: Anticancer activity against human COLO201 cells assessed as cell growth inhibition measured after 72 hrs by DAPI staining based analysis; format: functional
Outline: (§3)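 Cells seeded, DAPI-stained DNA content of fixed cells read by imaging 24 h after seeding (T0), and again after a further 72 h exposure to a range of drug concentrations (T72). T72 values were normalized to T0. Curve fits gave the concentration producing 50% growth inhibition relative to T0 and Ymax (GI50).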

CHL-1 = assay: Anticancer activity against human CHL-1 cells assessed as cell growth inhibition measured after 72 hrs by DAPI staining based analysis; format: functional; outline: as §1
CAKI-2 = assay: Anticancer activity against human CAKI-2 cells assessed as cell growth inhibition measured after 72 hrs by DAPI staining based analysis; format: functional; outline: as §1
MDA-MB-468 = assay: Anticancer activity against human MDA-MB-468 cells assessed as cell doubling measured for 72 hrs by DAPI staining based analysis; format: functional
HPAF-II = assay: Anticancer activity against human HPAF-II cells assessed as cell growth inhibition measured after 72 hrs by DAPI staining based analysis; format: functional
A549 = assay: Anticancer activity against human A549 cells assessed as cell doubling measured for 72 hrs by DAPI staining based analysis; format: functional
BeWo = assay: Anticancer activity against human BeWo cells assessed as cell doubling measured for 72 hrs by DAPI staining based analysis; format: functional
[4] = Anticancer activity against human BC1 cells assessed as cell growth inhibition measured after 72 hrs by DAPI staining based analysis; format: functional; outline: as §2
MC-IXC [5] = assay: Anticancer activity against human MC-IXC cells assessed as cell growth inhibition measured after 72 hrs by DAPI staining based analysis; format: functional
[6] = Anticancer activity against human BC-2 cells assessed as cell doubling measured for 72 hrs by DAPI staining based analysis; format: functional
NCI-H520 = assay: Anticancer activity against human NCI-H520 cells assessed as cell growth inhibition measured after 72 hrs by DAPI staining based analysis; format: functional
G-402 = assay: Anticancer activity against human G-402 cells assessed as cell growth inhibition measured after 72 hrs by DAPI staining based analysis; format: functional; outline: as §3
DoTc2-4510 = assay: Anticancer activity against human DoTc2-4510 cells assessed as cell growth inhibition measured after 72 hrs by DAPI staining based analysis; format: functional; outline: as §3
NCI-H1299 = assay: Antitumor activity against human NCI-H1299 cells in xenograft model assessed as difference between median time to endpoint time of treated versus control group at 125 mg/kg; format: functional
MX1 = assay: Antitumor activity against human MX1 cells in xenograft model assessed as tumor growth delay at 62.5 mg/kg relative to control; format: functional

CC(C)Oc1ccc(C(=O)N[C@H](CNC(=O)CN(C)C)Cc2ccc(-c3cn4cccc([C@H](C)O)c4n3)cc2)cc1Cl [GSK-923295A]
Activity (SW837): 1.74
GI50 (BPH-1): 52 nM
GI50 (HuT78): 40 nM
GI50 5637: 23 nM
Activity (PC-3): 3.07
Activity (DU-145): 2.25
Activity (LS-1034): 1.73
Activity (MC-IXC [1]): 2.67
GI50 (A101D): 17 nM
Activity (NCI-H23): 2.04
Activity (Raji): 3.26
Activity (NCI-H2052): 2.09
Activity (MCF7): 1.65
GI50 (CGTH-W-1): 30 nM
Activity [2]: 2.68
GI50 (SNB-75): 26 nM
GI50 (Y79): 70 nM
GI50 (SW756): 35 nM
GI50 (KM12): 56 nM
GI50 (CHP-212): 34 nM
Activity (ACHN): 2.51
IC50 [3]: 2.3 nM
GI50 (COLO 201): 24 nM
GI50 (CHL-1): 24 nM
GI50 (CAKI-2): 25 nM
Activity (MDA-MB-468): 2.05
GI50 (HPAF-II): 5030 nM
Activity (A549): 3.53
Activity (BeWo): 2.95
GI50 [4]: 83 nM
GI50 (MC-IXC [5]): 27 nM
Activity [6]: 1.94
GI50 (NCI-H520): 34 nM
GI50 (G-402): 31 nM
GI50 (DoTc2-4510): 33 nM
Time (NCI-H1299): 16.8 days
Activity (MX1): 5%
